Test results: ChEMBL document CHEMBL1135419, “Molecular docking and high-throughput screening for novel inhibitors of protein tyrosine phosphatase-1B” (J Med Chem, 2002)

Each compound was assayed against T1, Tyrosine-protein phosphatase non-receptor type 1 (Homo sapiens, UniProt P18031) (assay: Inhibition of human Protein-tyrosine phosphatase 1B (PTP1B) dephosphorylation of insulin receptor peptide).
T1 sequence (P18031 whole entry): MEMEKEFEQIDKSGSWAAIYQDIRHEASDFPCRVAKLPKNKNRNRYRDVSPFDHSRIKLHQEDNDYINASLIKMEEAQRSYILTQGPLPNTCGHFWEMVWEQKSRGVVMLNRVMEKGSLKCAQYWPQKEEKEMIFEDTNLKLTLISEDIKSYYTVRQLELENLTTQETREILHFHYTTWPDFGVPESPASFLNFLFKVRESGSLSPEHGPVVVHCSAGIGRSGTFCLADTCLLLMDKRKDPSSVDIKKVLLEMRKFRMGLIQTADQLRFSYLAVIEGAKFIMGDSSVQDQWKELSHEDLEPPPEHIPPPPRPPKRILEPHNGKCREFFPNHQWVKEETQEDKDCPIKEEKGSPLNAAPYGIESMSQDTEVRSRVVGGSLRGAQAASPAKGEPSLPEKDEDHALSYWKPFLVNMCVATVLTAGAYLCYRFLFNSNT
Method in brief: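 Human recombinant PTP1B (residues 1-322) with 50 µM phosphopeptide substrate, room temperature, stopped with malachite green reagent, absorbance read at 620 nm. Docking-set assay: 1 nM enzyme in 25 mM HEPES pH 7.4, 125 mM NaCl, 1 mM EDTA, 10% glycerol, 10 mM DTT, no albumin, 10 min, DMSO below 10%, triplicates. HTS assay: 0.9 nM enzyme, pH 7.0, 0.03% BSA, 60 min.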

Row | SMILES | IC50 [µM]
1 | O=C(O)c1ccc(N2C(=O)/C(=C\C=C\c3ccccc3)SC2=S)cc1 | 4.4
2 | CSc1[nH]nc(NC(=O)c2ccc(Cl)c(Cl)c2)c1S(=O)(=O)c1ccc(Cl)cc1 | 63.9
3 | O=C(Nc1ccc(O)cc1)/C(=C/c1c[nH]c2ccccc12)NC(=O)c1ccccc1 | 21.5
4 | O=C(O)c1ccc(-c2ccc(/C=C3/S/C(=N\c4ccccc4)N(c4ccccc4)C3=O)o2)cc1O | 9
5 | Oc1cccc(-c2nc(-c3ccc(-c4ccccc4)cc3)c(-c3ccc(-c4ccccc4)cc3)[nH]2)c1 | 8.6
6 | COC(=O)c1ccc2nc(NC(=O)COC(=O)c3ccc(Br)o3)sc2c1 | 34.4
7 | O=C1NC(=O)C(=Cc2ccc(Sc3nc4ccc([N+](=O)[O-])cc4s3)c([N+](=O)[O-])c2)C(=O)N1 | 4.1
8 | O=C(Nc1ccccc1)Nc1cc(-c2ccc(Cl)cc2)nn1-c1ccccc1 | 12
9 | O=C(O)c1ccc(/C=C2/SC(=S)N(Cc3ccccc3)C2=O)cc1 | 21.6
10 | CC1=NN(c2cccc(Cl)c2)C(=O)/C1=C\c1ccc(-c2ccc(C(=O)O)c(Cl)c2)o1 | 19.3
11 | CCOc1cc(/C=C2/N=C(c3ccc4c(c3)OCO4)OC2=O)cc(Cl)c1OC(C)=O | 35
